Laboratory results taken from ChEMBL document CHEMBL1132588, “Synthesis, CoMFA analysis, and receptor docking of 3,5-diacyl-2, 4-dialkylpyridine derivatives as selective A3 adenosine receptor antagonists” (J Med Chem, 1999).

Assays:
[1] = target: T1, Adenosine receptor A3 (Homo sapiens) (UniProt P0DMS8); assay: (§1) Displacement of specific [125 I]AB-MECA binding at human Adenosine A3 receptor expressed in HEK cells; format: cell-based; conditions: HEK293
T1 sequence (whole entry): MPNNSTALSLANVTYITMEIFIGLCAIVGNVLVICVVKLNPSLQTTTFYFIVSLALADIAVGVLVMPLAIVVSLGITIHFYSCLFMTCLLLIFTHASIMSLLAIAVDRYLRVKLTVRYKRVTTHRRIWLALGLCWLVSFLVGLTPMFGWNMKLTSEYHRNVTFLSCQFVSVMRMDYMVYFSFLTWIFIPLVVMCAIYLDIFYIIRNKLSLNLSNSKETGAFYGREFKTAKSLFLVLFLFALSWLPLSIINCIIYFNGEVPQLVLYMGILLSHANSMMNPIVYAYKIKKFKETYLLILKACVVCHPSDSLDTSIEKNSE

Adenosine receptor A2a = Adenosine receptor A2a (Rattus norvegicus, UniProt P30543); assay: Inhibition of [3H]-CGS- 21680 binding to Adenosine A2A receptor in rat striatal membranes.; format: cell membranes, Membrane
Adenosine receptor A3 [2] = target: T2, Adenosine receptor A3 (Rattus norvegicus, UniProt P28647); assay: Displacement of specific [125I]AB-MECA binding at rat Adenosine A3 receptor stably expressed in CHO cells; format: cell-based
T2 sequence (P28647 whole entry): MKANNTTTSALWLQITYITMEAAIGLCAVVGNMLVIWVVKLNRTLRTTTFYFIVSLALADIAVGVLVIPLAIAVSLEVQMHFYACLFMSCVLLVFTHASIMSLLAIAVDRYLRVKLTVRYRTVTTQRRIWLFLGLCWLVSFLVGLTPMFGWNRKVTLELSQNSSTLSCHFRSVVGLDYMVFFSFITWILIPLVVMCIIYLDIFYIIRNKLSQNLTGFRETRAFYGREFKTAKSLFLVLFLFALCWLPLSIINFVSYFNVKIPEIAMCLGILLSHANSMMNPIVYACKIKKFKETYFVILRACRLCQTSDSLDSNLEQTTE

Adenosine receptor A1 = target: T3, Adenosine receptor A1 (Rattus norvegicus, UniProt P25099); assay: Displacement of specific [3H]-CGS- 21680R-PIA binding to Adenosine A1 receptor in rat brain membranes.; format: cell membranes; conditions: in the assay text read “[3H]R-PIA” for “[3H]-CGS- 21680R-PIA”
T3 sequence (P25099 whole entry): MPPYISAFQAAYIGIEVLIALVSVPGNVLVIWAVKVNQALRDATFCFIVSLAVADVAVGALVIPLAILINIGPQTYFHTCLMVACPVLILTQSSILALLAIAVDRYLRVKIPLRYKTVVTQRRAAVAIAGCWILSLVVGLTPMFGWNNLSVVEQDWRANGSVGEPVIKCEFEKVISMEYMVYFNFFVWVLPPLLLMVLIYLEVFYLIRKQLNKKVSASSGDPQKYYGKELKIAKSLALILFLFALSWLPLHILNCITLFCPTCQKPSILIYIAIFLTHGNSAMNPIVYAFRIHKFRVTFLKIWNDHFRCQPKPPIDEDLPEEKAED
Outline: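 A1 binding used [3H]R-PIA on rat cerebral cortex membranes. Adenosine deaminase (3 units/mL) was included in membrane preparation, in a 30 min preincubation at 30 °C, and throughout radioligand incubation. Competitors were DMSO stocks diluted in buffer, with DMSO never above 2%.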

Rattus norvegicus [3] = species: Rattus norvegicus; assay: Ratio of binding affinities for rat A1 receptor against human A3 receptor, [Ki(rA1) / Ki (hA3)].
Outline: (§2)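 Ratio of Ki values from binding assays. For A3, [125I]AB-MECA (final 0.3 nM) bound membranes of HEK-293 cells expressing human A3 (clone HS-21a) or CHO cells expressing rat A3, in Tris/Mg2+/EDTA buffer at pH 8.0. For rat A1, [3H]R-PIA bound cerebral cortex membranes, with adenosine deaminase (3 units/mL) present, including a 30 min preincubation at 30 °C.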

Rattus norvegicus [4] = species: Rattus norvegicus; assay: Ratio of the binding affinities against rat A3 receptor / rat A3 receptor, Ki(rA1) / Ki (rA3).; outline: as §2
Rattus norvegicus [5] = species: Rattus norvegicus; assay: Ratio of the binding affinities against rat A3 receptor / human A3 receptor, Ki(rA1) / Ki (hA3).; outline: as §2
Adenosine receptor A3 [6] = target: T4, Adenosine receptor A3 (Homo sapiens, UniProt P0DMS8); assay: as §1; format: cell-based, HEK293
T4 sequence (P0DMS8 whole entry): T1 sequence (whole entry)
Outline: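 Membranes from HEK-293 cells stably expressing human A3 receptor (clone HS-21a), or from CHO cells stably expressing rat A3 receptor (rat: n = 3-5), in 50 mM Tris, 10 mM Mg2+, 1 mM EDTA, pH 8.0. Membranes at 0.3 mg protein/mL with [125I]AB-MECA at 0.3 nM final. Nonspecific binding defined with R-PIA. Competitors were dissolved in DMSO (≤2% final) and tested at ≥5 concentrations spanning 3 log units. Bound ligand was separated by GF/B filtration with three buffer rinses; Ki was derived.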

[7] = target: Adenosine receptor A2a (Rattus norvegicus) (UniProt P30543); assay: Displacement of specific [3H]-CGS- 21680 binding to Adenosine A2A receptor in rat striatal membranes; format: cell membranes; parameters: concentration or dose not given beside the values; conditions: Membrane, concentration not given here
Outline: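 Rat striatal membranes labelled with [3H]CGS 21680 for A2A binding. Adenosine deaminase (3 units/mL) was present during membrane preparation, during a 30 min preincubation at 30 °C, and during radioligand incubation. Competitors were dissolved in DMSO and diluted in buffer (DMSO ≤2%).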

Adenosine receptor A2a, sequence (P30543 whole entry): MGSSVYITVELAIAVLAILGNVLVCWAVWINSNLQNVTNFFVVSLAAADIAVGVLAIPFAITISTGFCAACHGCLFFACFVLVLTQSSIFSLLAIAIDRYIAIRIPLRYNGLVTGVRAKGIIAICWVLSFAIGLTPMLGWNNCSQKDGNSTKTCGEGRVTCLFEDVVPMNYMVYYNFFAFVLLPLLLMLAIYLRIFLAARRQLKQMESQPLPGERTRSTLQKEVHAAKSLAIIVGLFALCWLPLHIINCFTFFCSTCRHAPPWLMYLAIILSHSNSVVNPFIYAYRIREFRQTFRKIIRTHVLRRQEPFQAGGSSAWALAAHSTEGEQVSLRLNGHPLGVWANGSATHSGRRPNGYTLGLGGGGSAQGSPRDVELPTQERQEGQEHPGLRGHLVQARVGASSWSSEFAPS
Adenosine receptor A2a (Rattus norvegicus), sequence (P30543 whole entry): as above

CCCc1nc(-c2ccccc2)c(C(=O)OCC)c(CC)c1C(=O)SCC
pKi [1]: 7.48

CCSC(=O)c1c(CC)nc(-c2ccccc2)c(C(=O)OCCF)c1CC
Ki (Adenosine receptor A2a): 7.33 µM | Ki (Adenosine receptor A3 [2]): 0.6 µM | pKi [1]: 8.37 | Ki (Adenosine receptor A1): 11.5 µM | Ratio (Rattus norvegicus [3]): 2700 | Ratio (Rattus norvegicus [4]): 19 | Ratio (Rattus norvegicus [5]): 140

CCCOC(=O)c1c(-c2cccc(F)c2)nc(CC)c(C(=O)SCC)c1CCC
Ki (Adenosine receptor A2a): 28.1 µM | pKi [1]: 7.54 | Ki (Adenosine receptor A3 [6]): 0.0289 µM | Ki (Adenosine receptor A1): 8.2 µM | Ratio (Rattus norvegicus [3]): 280

CCOC(=O)c1c(C)nc(C2CCCC2)c(C(=O)OCc2ccccc2)c1C#Cc1ccccc1
pKi [1]: 5.41

CCOC(=O)c1c(C)nc(-c2ccccc2)c(C(=O)OCc2ccccc2)c1C#Cc1ccccc1
pKi [1]: 5.56

CCOC(=O)c1c(CC)nc(-c2ccccc2)c(C(=O)OCC)c1C
pKi [1]: 6.92

CCCOC(=O)c1c(-c2ccccc2)nc(CCOCc2ccccc2)c(C(=O)SCC)c1CCC
pKi [1]: 6.96 | Ki (Adenosine receptor A3 [6]): 0.109 µM | Ki (Adenosine receptor A1): 16 µM

CCCc1c2c(nc(-c3ccccc3)c1C(=O)OCC)CCSC2=O
Ki (Adenosine receptor A2a): 43.6 µM | Ki (Adenosine receptor A1): 25.1 µM

CCCSC(=O)c1c(CC)nc(-c2ccccc2)c(C(=O)OCC)c1CC
pKi [1]: 7.8

CCCc1c(C(=O)SCC)c(CC)nc(-c2ccccc2)c1C(=O)OCC(F)(F)C(F)(F)F
Ki (Adenosine receptor A2a): 14 µM | pKi [1]: 6.35 | Ki (Adenosine receptor A3 [6]): 0.446 µM | Ki (Adenosine receptor A1): 5.68 µM | Ratio (Rattus norvegicus [3]): 13

CCCOC(=O)c1c(C)nc(-c2ccccc2)c(C(=O)OCC)c1C
pKi [1]: 6.67

CCCOC(=O)c1c(-c2ccccc2)nc(CC)c2c1CCSC2=O
Ki (Adenosine receptor A2a): 67.1 µM | Ki (Adenosine receptor A3 [2]): 2.58 µM | pKi [1]: 7.6 | Ki (Adenosine receptor A3 [6]): 0.248 µM | Ki (Adenosine receptor A1): 16.5 µM

CCCc1c(C(=O)SCC)c(C)nc(-c2ccccc2)c1C(=O)OCC
pKi [1]: 6.71

CCCc1c(C(=O)SCC)c(CC)nc(-c2ccccc2)c1C(=O)OCCCF
Ki (Adenosine receptor A2a): 9.67 µM | Ki (Adenosine receptor A3 [2]): 0.512 µM | pKi [1]: 8.01 | Ki (Adenosine receptor A3 [6]): 0.00967 µM | Ki (Adenosine receptor A1): 6.05 µM | Ratio (Rattus norvegicus [3]): 630 | Ratio (Rattus norvegicus [4]): 12 | Ratio (Rattus norvegicus [5]): 53

CCCOC(=O)c1c(-c2ccccc2)nc(CC)c(C(=O)SCCF)c1CCC
Ki (Adenosine receptor A2a): 24.8 µM | pKi [1]: 7.26 | Ki (Adenosine receptor A3 [6]): 0.0551 µM | Ki (Adenosine receptor A1): 8.22 µM | Ratio (Rattus norvegicus [3]): 150

CCOC(=O)c1c(-c2ccccc2)nc(CCOC)c(C(=O)SCC)c1CC
pKi [1]: 7.77

CCCOC(=O)c1c(-c2ccccc2)nc(CC)c(C(=O)SCC)c1CCCF
Ki (Adenosine receptor A2a): 27.4 µM | Ki (Adenosine receptor A3 [2]): 0.9 µM | pKi [1]: 7.22 | Ki (Adenosine receptor A3 [6]): 0.0599 µM | Ki (Adenosine receptor A1): 8.09 µM | Ratio (Rattus norvegicus [3]): 140 | Ratio (Rattus norvegicus [4]): 9 | Ratio (Rattus norvegicus [5]): 15

CCCOC(=O)c1c(-c2ccccc2)nc(CC)c(C(=O)SCCO)c1CCC
Ki (Adenosine receptor A2a): 5.59 µM | pKi [1]: 7.29 | Ki (Adenosine receptor A3 [6]): 0.0511 µM | Ki (Adenosine receptor A1): 10.8 µM | Ratio (Rattus norvegicus [3]): 210

CCOC(=O)c1c(-c2cccc(Cl)c2)nc(CC)c(C(=O)SCC)c1CC
pKi [1]: 7.87

CCCOC(=O)c1c(-c2ccccc2)nc(CC)c(C(=O)SCC)c1CCCO
pKi [1]: 6.77

CCCOC(=O)c1c(-c2ccccc2)nc(CC)c(C(=O)SCC)c1CCO
Ki (Adenosine receptor A2a): 0.0103 µM | pKi [1]: 6.58 | Ki (Adenosine receptor A3 [6]): 0.262 µM | Ki (Adenosine receptor A1): 9.04 µM | Ratio (Rattus norvegicus [3]): 35

CCOC(=O)c1c(-c2ccccc2)nc(CC)c(C(=O)SCC)c1CC
pKi [1]: 7.67 | Ki (Adenosine receptor A1): 0.041 µM | Ratio (Rattus norvegicus [3]): > 3000 | Ratio (Rattus norvegicus [4]): > 100 | Ratio (Rattus norvegicus [5]): 21

CCCOC(=O)c1c(-c2cccc(Cl)c2)nc(CC)c(C(=O)SCCC)c1CC
pKi [1]: 8.1

CCCOC(=O)c1c(-c2ccccc2)nc(CC)c(C(=O)SCC2COC(C)(C)O2)c1CCC (stereo not given)
inhibition [7]: < 10% | Ki (Adenosine receptor A3 [6]): 2.64 µM | Ratio (Rattus norvegicus [3]): 2.2

CCOC(=O)c1c(C2CCCC2)nc(CC)c(C(=O)SCC)c1CC
pKi [1]: 5.47

CCOC(=O)c1c(-c2ccccc2)nc(C)c(C(=O)SCC)c1CC
pKi [1]: 7.37

CCCOC(=O)c1c(-c2ccc(F)cc2)nc(CC)c(C(=O)SCC)c1CCC
inhibition [7]: 50% | pKi [1]: 7.51 | Ki (Adenosine receptor A3 [6]): 0.0311 µM | Ki (Adenosine receptor A1): 41 µM | Ratio (Rattus norvegicus [3]): 1300

CCOC(=O)c1c(C)nc(-c2ccccc2)c(C(=O)OCC)c1CC
pKi [1]: 6.75

CCSC(=O)c1c(CC)nc(-c2ccccc2)c(C(=O)OCCO)c1CC
pKi [1]: 6.73

CCOC(=O)c1c(C)nc(C2CCC2)c(C(=O)OCc2ccccc2)c1C#Cc1ccccc1
pKi [1]: 5.62

CCOC(=O)c1c(-c2ccccc2)nc(CC)c(C(=O)SCC)c1CCN1C(=O)c2ccccc2C1=O
Ki (Adenosine receptor A2a): 1.14 µM | pKi [1]: 6.61 | Ki (Adenosine receptor A3 [6]): 0.243 µM | Ki (Adenosine receptor A1): 0.49 µM | Ratio (Rattus norvegicus [3]): 2

CCOC(=O)c1c(C)nc(-c2ccccc2)c(C(=O)OCC)c1C
pKi [1]: 5.35

CCSC(=O)c1c(C)nc(-c2ccccc2)c(C(=O)OCc2ccccc2)c1CC
pKi [1]: 5.58

CCCCc1nc(-c2ccccc2)c(C(=O)OCC)c(CC)c1C(=O)SCC
pKi [1]: 7.46

CCCOC(=O)c1c(-c2ccccc2)nc(CC)c(C(=O)SCC)c1CCC
Ki (Adenosine receptor A2a): 2.05 µM | pKi [1]: 7.72 | Ki (Adenosine receptor A3 [6]): 0.0189 µM | Ki (Adenosine receptor A1): 15.6 µM | Ratio (Rattus norvegicus [4]): 140 | Ratio (Rattus norvegicus [5]): 6

CCOC(=O)c1c(-c2ccccc2)nc(C2CCC2)c(C(=O)SCC)c1CC
pKi [1]: 6.84

CCCOC(=O)c1c(-c2ccccc2)nc(CC)c(C(=O)SCC)c1CCSC(C)=O
inhibition [7]: 28% | pKi [1]: 6.91 | Ki (Adenosine receptor A3 [6]): 0.124 µM | Ki (Adenosine receptor A1): 9.8 µM | Ratio (Rattus norvegicus [3]): 79

CCOC(=O)c1c(C)nc(-c2ccccc2)c(C(=O)OCC)c1C(OC)OC
pKi [1]: 6.11

CCOC(=O)c1c(-c2ccccc2)nc(C)c(C(=O)SCCOC)c1CC
pKi [1]: 6.78

CCOC(=O)c1c(-c2ccccc2)nc(CC)c(C(=O)O)c1CC
pKi [1]: 5.89
